Data as given in ChEMBL document CHEMBL4680083, “Identification of Tricyclic Agonists of Sphingosine-1-phosphate Receptor 1 (S1P) Employing Ligand-Based Drug Design” (J Med Chem, 2016).

Columns and labels:
[1] = Oral bioavailability in mouse at 5 mg/kg; assay type: ADME, organism-based; settings: in vivo
[2] = species: Homo sapiens; test: Inhibition of calcium channel (unknown origin) at 10 uM by patch clamp technique relative to control
[3] = AUC in rat at 1 mg/kg, po; assay type: ADME, organism-based; set-up: dose 1 mg/kg; settings: in vivo
[4] = Oral bioavailability in cynomolgus monkey at 0.5 mg/kg; assay type: ADME, organism-based, Macaca fascicularis; settings: in vivo
[5] = Protein binding in rat assessed as bound fraction; assay type: ADME; settings: read-out: PB (converted)
[6] = Clearance in cynomolgus monkey at 0.5 mg/kg, po or 0.5 mg/kg, iv; assay type: ADME, organism-based, Macaca fascicularis; settings: in vivo
[7] = AUC in mouse at 5 mg/kg, po; assay type: ADME, organism-based; set-up: dose 5 mg/kg; settings: in vivo
[8] = molecular target: Sphingosine 1-phosphate receptor 1 (Homo sapiens, UniProt P21453); test: Agonist activity at human S1P1 assessed as stimulation of cAMP accumulation relative to control; assay type: functional; settings: filed as agonist
[9] = Cmax in mouse at 5 mg/kg, po or 2 mg/kg, iv; assay type: ADME, organism-based; set-up: dose 5 mg/kg; settings: in vivo
[10] = Protein binding in mouse assessed as bound fraction; assay type: ADME; settings: read-out: PB (converted)
[11] = tested on: Rattus norvegicus; test: Antiarthritic activity in Lewis rat model of Complete Freund's adjuvant-induced arthritis assessed as reduction in paw swelling at 0.1 mg/kg, po qd administered for 21 days after CFA injection and measured weekly three times upto day 21 by water displacement plethysmometry; assay type: functional; set-up: scale not given: the % may be the effect or the level left; settings: time 21 day
In short: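 Male Lewis rats, 200−225 g, n = 8 per group. Immunized at the tail base with 100 μL of 10 mg/mL ground Mycobacterium butyricum in incomplete Freund's adjuvant. Oral dosing once daily in PEG300 vehicle from the day of immunization for 21 days, at 0.03, 0.1 or 1.0 mg/kg. Dexamethasone 0.1 mg/kg PO QD as positive control. Paw volume by water displacement plethysmometry, day 7 to day 21.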

[12] = tested on: Rattus norvegicus; test: Reduction in circulating lymphocytes count in Lewis rat blood assessed as effective dose administered orally measured at 4 to 24 hrs by hematology analyzer based analysis; assay type: functional; settings: po, time 4-24 hrs
[13] = Cmax in cynomolgus monkey at 0.5 mg/kg, po or 0.5 mg/kg, iv; assay type: ADME, organism-based, Macaca fascicularis; set-up: dose 0.5 mg/kg; settings: in vivo
[14] = Ratio of plasma concentration in Lewis rat at 1 mg/kg, po measured at 4 hrs to plasma concentration in Lewis rat at 1 mg/kg, po measured at 24 hrs; assay type: ADME, organism-based; settings: in vivo
[15] = Volume of distribution at steady state in mouse at 5 mg/kg, po or 2 mg/kg, iv; assay type: ADME, organism-based; settings: in vivo, read-out: Vdss
[16] = molecular target: Sphingosine 1-phosphate receptor 3 (Homo sapiens, UniProt Q99500); test: Agonist activity at human S1P3 expressed in CHO cell membranes assessed as stimulation of [35S]-GTPgamma-S binding measured after 45 mins by liquid scintillation counting method; set-up: species or system Cell membrane
Chain of Sphingosine 1-phosphate receptor 3 (Q99500 whole entry): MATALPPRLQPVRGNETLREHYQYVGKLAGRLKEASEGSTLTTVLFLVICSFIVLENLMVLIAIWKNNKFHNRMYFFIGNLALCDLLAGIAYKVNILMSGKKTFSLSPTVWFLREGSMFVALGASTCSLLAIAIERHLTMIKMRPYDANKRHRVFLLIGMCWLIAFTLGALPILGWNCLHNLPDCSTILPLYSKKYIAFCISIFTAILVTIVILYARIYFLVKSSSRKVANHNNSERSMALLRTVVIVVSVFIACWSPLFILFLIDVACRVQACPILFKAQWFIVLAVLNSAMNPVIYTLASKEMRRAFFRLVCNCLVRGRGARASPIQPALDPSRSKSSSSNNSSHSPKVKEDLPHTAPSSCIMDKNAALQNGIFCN

Chain of Sphingosine 1-phosphate receptor 1 (P21453 whole entry): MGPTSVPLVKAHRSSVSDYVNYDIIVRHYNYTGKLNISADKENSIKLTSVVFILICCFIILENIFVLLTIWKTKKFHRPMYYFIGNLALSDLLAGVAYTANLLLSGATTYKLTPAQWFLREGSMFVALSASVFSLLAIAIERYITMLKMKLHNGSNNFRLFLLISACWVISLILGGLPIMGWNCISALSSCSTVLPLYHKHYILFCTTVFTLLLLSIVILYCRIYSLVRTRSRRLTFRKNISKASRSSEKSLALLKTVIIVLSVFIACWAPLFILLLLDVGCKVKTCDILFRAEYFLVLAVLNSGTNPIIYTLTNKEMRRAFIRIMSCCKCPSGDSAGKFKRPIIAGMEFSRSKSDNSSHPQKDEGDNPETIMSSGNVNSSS

F [1]: 80%
inhibition [2]: 11%
AUC [3]: 1.5 µM·h
bioavailability [4]: 80%
fraction unbound [5]: 0.004
clearance [6]: 2.4 mL/min/kg
AUC [7]: 30.3 µM·h
Emax [8]: 93%
Cmax [9]: 3600 nM
fraction unbound [10]: 0.007
Cmax [13]: 410 nM
Ratio [14]: 4
Vd [15]: 2.2 L/kg
EC50 [16]: 4.4 µM
SMILES: O=C(O)C1CN(Cc2ccc3c(c2)CCc2c-3noc2-c2onc(-c3ccccc3)c2C(F)(F)F)C1
Activity [11]: >50%
ED50 [12]: 0.05 mg/kg
